According to ChEMBL document CHEMBL1128172, “Structure-activity relationships of cyclic pentapeptide endothelin A receptor antagonists” (J Med Chem, 1995):
pIC50: −log10 of the molar value.

Assays:
Endothelin-1 receptor [1] = biological target: T1, Endothelin-1 receptor (Sus scrofa, UniProt Q29010); assay: The compound was tested for binding inhibitory activity against Endothelin A receptor from porcine aortic smooth muscle membranes.
T1 sequence (Q29010 whole entry): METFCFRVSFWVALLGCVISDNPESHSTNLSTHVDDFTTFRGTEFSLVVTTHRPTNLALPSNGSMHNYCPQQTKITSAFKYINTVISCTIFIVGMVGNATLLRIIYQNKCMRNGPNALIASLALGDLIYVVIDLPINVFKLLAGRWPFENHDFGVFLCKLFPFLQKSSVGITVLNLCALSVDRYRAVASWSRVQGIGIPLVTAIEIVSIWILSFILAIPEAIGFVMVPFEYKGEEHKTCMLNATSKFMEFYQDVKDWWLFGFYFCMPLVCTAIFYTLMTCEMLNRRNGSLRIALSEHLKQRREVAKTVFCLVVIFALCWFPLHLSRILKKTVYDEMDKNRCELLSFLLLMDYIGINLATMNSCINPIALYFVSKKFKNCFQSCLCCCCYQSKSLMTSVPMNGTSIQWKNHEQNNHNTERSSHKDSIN

[2] = Solubility in saline; format: physicochemical; conditions: buffer
Summary of the method: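 Measured on the sodium salts, dissolved in saline.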

Sus scrofa = species on record: Sus scrofa; assay: Anti vasoconstriction activity was evaluated in isolated porcine coronary arteries; format: functional; conditions: read-out: pA2 (converted)
Endothelin-1 receptor [3] = biological target: T2, Endothelin-1 receptor (Homo sapiens, UniProt P25101); assay: Inhibitory effect against Human Endothelin A receptor
T2 sequence (P25101 whole entry): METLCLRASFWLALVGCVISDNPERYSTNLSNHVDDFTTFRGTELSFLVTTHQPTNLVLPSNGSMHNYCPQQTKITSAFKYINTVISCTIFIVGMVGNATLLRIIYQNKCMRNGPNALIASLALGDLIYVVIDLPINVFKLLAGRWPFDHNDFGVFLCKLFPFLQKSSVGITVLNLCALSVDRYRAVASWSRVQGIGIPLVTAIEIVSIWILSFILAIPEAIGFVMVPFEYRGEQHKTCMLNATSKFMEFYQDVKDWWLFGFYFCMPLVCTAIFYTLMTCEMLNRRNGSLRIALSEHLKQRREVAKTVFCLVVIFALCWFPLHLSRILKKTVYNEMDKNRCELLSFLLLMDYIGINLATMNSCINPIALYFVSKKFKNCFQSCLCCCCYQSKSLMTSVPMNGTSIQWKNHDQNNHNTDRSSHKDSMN
Summary of the method: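 Competition binding of 12 pM [125I]ET-1 to membranes from human neuroblastoma SK-N-MC cells (ETA) or Girardi heart cells (ETB), with increasing test compound, in 50 mM Tris/HCl pH 7.4 with protease inhibitors, 1 mM EDTA and 0.3% BSA. Incubated 4 h at 25 °C, filtered, washed, gamma-counted. Nonspecific binding defined with 0.2 μM ET-1. Values are the average of two independent experiments.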

Row | IC50 max (Endothelin-1 receptor [1]) [nM] | SMILES | also measured
1 | 32 | CC(C)C[C@@H]1NC(=O)[C@@H](C(C)C)NC(=O)CN(C)C(=O)[C@@H](CC(=O)O)NC(=O)[C@@H](Cc2c[nH]c3ccccc23)NC1=O (single isomer, unassigned) | –
2 | 5600 | CC(C)[C@H]1NC(=O)[C@H](C)NC(=O)[C@@H](CC(=O)O)NC(=O)[C@@H](Cc2c[nH]c3ccccc23)NC(=O)[C@H](CC2CCCCC2)NC1=O (single isomer, unassigned) | –
3 | 260 | CC(C)C[C@@H]1NC(=O)[C@@H](C)NC(=O)[C@@H]2CCCN2C(=O)[C@@H](CC(=O)O)NC(=O)[C@@H](Cc2c[nH]c3ccccc23)NC1=O (single isomer, unassigned) | –
4 | 34 | CC(C)C[C@@H]1NC(=O)[C@@H](C(C)C)NC(=O)[C@H](C)N(C)C(=O)[C@@H](CC(=O)O)NC(=O)[C@@H](Cc2c[nH]c3ccccc23)NC1=O (single isomer, unassigned) | –
5 | 150 | CC(C)C[C@@H]1NC(=O)[C@@H](C(C)C)NC(=O)[C@H](Cc2c[nH]c3ccccc23)NC(=O)[C@@H](CC(=O)O)NC(=O)[C@@H](Cc2c[nH]c3ccccc23)NC1=O (single isomer, unassigned) | –
6 | 120 | CCCC[C@H]1NC(=O)[C@@H]2CCCN2C(=O)[C@@H](CC(=O)O)NC(=O)[C@@H](Cc2c[nH]c3ccccc23)NC(=O)[C@H](CC(C)C)NC1=O (single isomer, unassigned) | –
7 | 22 | CC(C)C[C@@H]1NC(=O)[C@@H](C(C)C)NC(=O)[C@@H]2CCCN2C(=O)[C@@H](CC(=O)O)NC(=O)[C@@H](Cc2c[nH]c3ccccc23)NC1=O (single isomer, unassigned) | S [2]: > 1000 mg/mL; Kb (Sus scrofa): 39.8 nM; pIC50 (Endothelin-1 receptor [3]): 8.08
8 | 160 | CC(C)C[C@@H]1NC(=O)[C@@H](C(C)C)NC(=O)CNC(=O)[C@@H](CC(=O)O)NC(=O)[C@@H](Cc2c[nH]c3ccccc23)NC1=O (single isomer, unassigned) | –
9 | 250 | CC(C)C[C@@H]1NC(=O)[C@@H](C(C)C)NC(=O)[C@H](CCCN)NC(=O)[C@@H](CC(=O)O)NC(=O)[C@@H](Cc2c[nH]c3ccccc23)NC1=O (single isomer, unassigned) | –
10 | 8500 | CC(C)[C@H]1NC(=O)[C@H](C)NC(=O)[C@@H](CC(=O)O)NC(=O)[C@@H](Cc2c[nH]c3ccccc23)NC(=O)[C@@H]2CCCN2C1=O (single isomer, unassigned) | –
11 | 1500 | CC(C)C[C@@H]1NC(=O)[C@@H](C(C)C)NC(=O)[C@@H]2CCCN2C(=O)[C@@H](CC(=O)O)NC(=O)[C@@H](Cc2cn(C(=O)OC(C)(C)C)c3ccccc23)NC1=O (single isomer, unassigned) | –
12 | 140 | CC(C)C[C@@H]1NC(=O)[C@@H](C(C)C)NC(=O)[C@H](CCC(=O)O)NC(=O)[C@@H](CC(=O)O)NC(=O)[C@@H](Cc2c[nH]c3ccccc23)NC1=O (single isomer, unassigned) | –
13 | 20 | CC(C)C[C@@H]1NC(=O)[C@@H](C(C)C)NC(=O)[C@@H]2CSCN2C(=O)[C@@H](CC(=O)O)NC(=O)[C@@H](Cc2c[nH]c3ccccc23)NC1=O (single isomer, unassigned) | –
14 | 240 | CC(C)C[C@@H]1NC(=O)[C@@H](C(C)C)NC(=O)[C@H](CS)NC(=O)[C@@H](CC(=O)O)NC(=O)[C@@H](Cc2c[nH]c3ccccc23)NC1=O (single isomer, unassigned) | –
15 | > 100000 | CC(C)C[C@@H]1NC(=O)[C@@H](C(C)C)NC(=O)[C@@H]2CCCN2C(=O)[C@@H](CC(=O)O)NC(=O)[C@@H](Cc2c[nH]cn2)NC1=O (single isomer, unassigned) | –
16 | 2800 | CC(C)[C@H]1NC(=O)[C@H](CC(=O)O)NC(=O)[C@@H](CC(=O)O)NC(=O)[C@@H](Cc2c[nH]c3ccccc23)NC(=O)[C@H](C)NC1=O (single isomer, unassigned) | –
17 | 140 | CC(C)C[C@@H]1NC(=O)[C@@H](C(C)C)NC(=O)[C@H](CS(=O)(=O)O)NC(=O)[C@@H](CC(=O)O)NC(=O)[C@@H](Cc2c[nH]c3ccccc23)NC1=O (single isomer, unassigned) | –
18 | 62 | CCCC[C@@H]1NC(=O)[C@@H](C(C)C)NC(=O)[C@@H]2CCCN2C(=O)[C@@H](CC(=O)O)NC(=O)[C@@H](Cc2c[nH]c3ccccc23)NC1=O (single isomer, unassigned) | –
19 | 1700 | CC(C)C[C@@H]1NC(=O)[C@@H](C(C)C)NC(=O)[C@@H]2CCCN2C(=O)[C@@H](CCO)NC(=O)[C@@H](Cc2c[nH]c3ccccc23)NC1=O (single isomer, unassigned) | –
20 | > 100000 | CC(C)C[C@@H]1NC(=O)[C@@H](C(C)C)NC(=O)[C@@H]2CCCN2C(=O)[C@@H](CC(=O)O)NC(=O)[C@@H](Cc2ccccc2)NC1=O (single isomer, unassigned) | –
21 | 49 | CC(C)C[C@@H]1NC(=O)[C@@H](C(C)(C)S)NC(=O)[C@@H]2CCCN2C(=O)[C@@H](CC(=O)O)NC(=O)[C@@H](Cc2c[nH]c3ccccc23)NC1=O (single isomer, unassigned) | –
22 | 270 | CC(C)C[C@@H]1NC(=O)[C@@H](C(C)C)NC(=O)[C@H]([C@@H](C)O)NC(=O)[C@@H](CC(=O)O)NC(=O)[C@@H](Cc2c[nH]c3ccccc23)NC1=O (stereo in doubt) | –
23 | 230 | CC[C@H](C)[C@@H]1NC(=O)[C@@H](C(C)C)NC(=O)[C@@H]2CCCN2C(=O)[C@@H](CC(=O)O)NC(=O)[C@@H](Cc2c[nH]c3ccccc23)NC1=O (stereo in doubt) | –
